Calls of active or inactive are those of the source. No cut-off for these calls is given here.
Tests used:
[1] = Cytotoxicity against human 8226/DOX40 cells after 72 hrs by fluorometric assay; type: functional, cell-based
Method in brief: (§1)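 Fluorometric microculture cytotoxicity assay (FMCA). Cell suspensions (10,000–20,000 cells per mL) were exposed at 37 °C for 72 h to six concentrations from 0.016 to 50, added from DMSO stocks (at most 1% DMSO final). Cells were washed with PBS and given fluorescein diacetate (10 µg/mL). Fluorescence at 485/520 nm was read after 40 min. Survival index is relative to untreated wells. Duplicate wells, experiment repeated twice.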

ACHN = test: Cytotoxicity against human ACHN cells after 72 hrs by fluorometric assay; type: functional, cell-based; method in brief: as §1
[2] = Cytotoxicity against human vincristine-resistant […] cells after 72 hrs by fluorometric assay; type: functional, cell-based; method in brief: as §1
[3] = Cytotoxicity against human 8226/LR-5 cells after 72 hrs by fluorometric assay; type: functional, cell-based; method in brief: as §1
U-937/GTB = test: Cytotoxicity against human U937/GTB cells after 72 hrs by fluorometric assay; type: functional, cell-based; method in brief: as §1
[4] = Cytotoxicity against human CEM/VM1 cells after 72 hrs by fluorometric assay; type: functional, cell-based; conditions: CEM-VM1, 72 h; method in brief: as §1
RPMI-8226 = test: Cytotoxicity against human RPMI8226 cells after 72 hrs by fluorometric assay; type: functional, cell-based; conditions: RPMI-8226, 72 h; method in brief: as §1
Tubulin (Sus scrofa) [5] = molecular target: T1, Tubulin (Sus scrofa) (UniProt P02554+P02550); test: Inhibition of pig tubulin polymerization at 25 uM; type: protein assay
Method in brief: (§2)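 Kit assay with porcine tubulin, standard protocol, read by fluorescent reporter enhancement. Test substances were dissolved in DMSO and run at 5 and 25. Docetaxel (stabilizing control) and vincristine (destabilizing control) were diluted in PBS and used at 3. The experiment was run twice and mean values were reported.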

NCI-H69 = test: Cytotoxicity against human NCI-H69 cells after 72 hrs by fluorometric assay; type: functional, cell-based; conditions: NCI-H69, 72 h; method in brief: as §1
CCRF-CEM = test: Cytotoxicity against human CCRF-CEM cells after 72 hrs by fluorometric assay; type: functional, cell-based; method in brief: as §1
H69AR = test: Cytotoxicity against human H69AR cells after 72 hrs by fluorometric assay; type: functional, cell-based; method in brief: as §1
Tubulin (Sus scrofa) [6] = molecular target: T1, Tubulin (Sus scrofa); test: Effect on pig tubulin polymerization assessed as microtubule stabilization at 3 uM; type: protein assay; method in brief: as §2
Tubulin (Sus scrofa) [7] = molecular target: T1, Tubulin (Sus scrofa); test: Inhibition of pig tubulin polymerization at 3 uM; type: protein assay; method in brief: as §2
Tubulin (Sus scrofa) [8] = molecular target: T1, Tubulin (Sus scrofa); test: Effect on pig tubulin polymerization assessed as microtubule stabilization at 25 uM; type: protein assay; method in brief: as §2
[9] = Homo sapiens, H69AR, 72 h, read-out: IC50

T1 sequence (P02550 whole entry, looked up): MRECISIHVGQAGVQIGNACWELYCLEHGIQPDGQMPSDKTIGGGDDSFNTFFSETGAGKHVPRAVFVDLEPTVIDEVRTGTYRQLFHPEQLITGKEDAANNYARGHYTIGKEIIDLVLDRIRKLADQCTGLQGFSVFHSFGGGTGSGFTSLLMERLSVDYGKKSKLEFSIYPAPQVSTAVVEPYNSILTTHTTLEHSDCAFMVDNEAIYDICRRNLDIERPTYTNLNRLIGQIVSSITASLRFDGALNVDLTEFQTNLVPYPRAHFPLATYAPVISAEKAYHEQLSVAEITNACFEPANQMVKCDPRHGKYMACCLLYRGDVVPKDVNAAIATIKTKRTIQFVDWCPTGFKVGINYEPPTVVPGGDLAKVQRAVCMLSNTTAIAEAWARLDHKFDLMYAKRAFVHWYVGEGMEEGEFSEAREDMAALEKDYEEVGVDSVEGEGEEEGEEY
T1 sequence (P02554 whole entry, looked up): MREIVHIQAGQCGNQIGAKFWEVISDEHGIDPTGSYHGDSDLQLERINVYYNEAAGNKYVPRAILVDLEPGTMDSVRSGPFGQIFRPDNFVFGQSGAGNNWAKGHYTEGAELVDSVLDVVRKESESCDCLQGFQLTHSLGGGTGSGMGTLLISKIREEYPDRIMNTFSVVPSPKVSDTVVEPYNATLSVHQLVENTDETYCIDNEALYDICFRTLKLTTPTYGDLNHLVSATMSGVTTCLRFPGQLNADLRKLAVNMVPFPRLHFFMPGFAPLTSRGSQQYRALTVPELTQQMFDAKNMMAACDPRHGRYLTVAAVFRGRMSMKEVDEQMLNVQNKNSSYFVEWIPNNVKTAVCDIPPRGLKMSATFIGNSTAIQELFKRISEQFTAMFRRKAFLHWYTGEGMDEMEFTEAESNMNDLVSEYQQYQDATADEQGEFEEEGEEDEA

| SMILES | IC50 [1] | IC50 (ACHN) | IC50 [2] | IC50 [3] | IC50 (U-937/GTB) | IC50 [4] | IC50 (RPMI-8226) | inhibition (Tubulin (Sus scrofa) [5]) | IC50 (NCI-H69) | IC50 (CCRF-CEM) | IC50 (H69AR; [9]) | Activity (Tubulin (Sus scrofa) [6]) | inhibition (Tubulin (Sus scrofa) [7]) | Activity (Tubulin (Sus scrofa) [8]) | IC50 (H69AR; h69ar) |
| --- | --- | --- | --- | --- | --- | --- | --- | --- | --- | --- | --- | --- | --- | --- | --- |
| CCN(CC)c1ccc(/C=C/C(=O)c2cc(Cl)cc(Br)c2O)cc1 | 9.7 µM | 164 µM | 8.8 µM | 9.4 µM | 9.3 µM | 14.5 µM | 29.4 µM | Active | 5.2 µM | 14.8 µM | 24.5 µM |  |  |  |  |
| CCN(CC)c1ccc(/C=C/C(=O)c2cc(Br)cc(Br)c2O)cc1 | 7.7 µM | 69 µM | 9.6 µM | 9.9 µM | 8.2 µM | 13.1 µM | 26.1 µM | Active | 7.1 µM | 20.1 µM | 38.8 µM |  |  |  |  |
| O=C(/C=C(\O)c1cc(Cl)cc(Br)c1O)/C=C/c1ccccc1 | 19.1 µM | 37.8 µM | 23.9 µM | 33.5 µM | 18.1 µM | 24.1 µM | 27.9 µM | inactive | 9.4 µM | 34.1 µM | 25.5 µM |  |  |  |  |
| O=C(/C=C/c1cccs1)c1cc(Cl)cc(Br)c1O | 26.5 µM | 44.2 µM | 32.6 µM | 23.3 µM | 42.5 µM | 48.9 µM | 79 µM | Active | 20 µM | 152 µM | 56.1 µM |  |  |  |  |
| CC(=O)O[C@@]12CO[C@@H]1C[C@H](O)[C@@]1(C)C(=O)[C@H](O)C3=C(C)[C@@H](OC(=O)[C@H](O)[C@@H](NC(=O)OC(C)(C)C)c4ccccc4)C[C@@](O)([C@@H](OC(=O)c4ccccc4)[C@H]21)C3(C)C |  |  |  |  |  |  |  |  |  |  |  | Active |  |  |  |
| CC[C@]1(O)C[C@H]2CN(CCc3c([nH]c4ccccc34)[C@@](C(=O)OC)(c3cc4c(cc3OC)N(C=O)[C@H]3[C@@](O)(C(=O)OC)[C@H](OC(C)=O)[C@]5(CC)C=CCN6CC[C@]43[C@@H]65)C2)C1 |  |  |  |  |  |  |  |  |  |  |  |  | Active |  |  |
| O=C(/C=C/c1ccc(C(F)(F)F)cc1)c1cc(Cl)cc(Br)c1O | 22.5 µM | 49.4 µM | 24.4 µM | 22.3 µM | 14.9 µM | 31.1 µM | 20.8 µM | inactive | 11.5 µM | 15.4 µM | 33.2 µM |  |  |  |  |
| O=C(/C=C/C=C/c1cn(Cc2ccccc2)c2ccccc12)c1cc(Cl)cc(Br)c1O | 42.3 µM | 17 µM | 54 µM | 70 µM | 49 µM | 89 µM | 119 µM |  | 11.1 µM | 280 µM | 48.5 µM |  |  | Active |  |
| O=C(/C=C/C=C/c1ccccc1)c1cc(Cl)cc(Br)c1O | 14.2 µM | 93 µM | 31.7 µM | 23.4 µM | 36.6 µM | 48.6 µM | 48.8 µM | Active | 19.9 µM | 129 µM |  |  |  |  | Non-toxic |
| COc1ccc(/C=C/C(=O)c2cc(Cl)cc(Br)c2O)cc1 | 16.9 µM | 49.4 µM | 77 µM | 46 µM | 45 µM | 45.8 µM | 80 µM | inactive | 16.4 µM | 111 µM | 42.6 µM |  |  |  |  |
| O=C(/C=C/c1ccccc1)c1cc(Cl)cc(Br)c1O | 12.4 µM | 48.9 µM | 24.2 µM | 13.2 µM | 20 µM | 22.3 µM | 18.7 µM | Active | 10.3 µM | 37.6 µM | 26.4 µM |  |  |  |  |

Source: ChEMBL document CHEMBL1764957, “Inhibitors and promoters of tubulin polymerization: synthesis and biological evaluation of chalcones and related dienones as potential anticancer agents” (Bioorg Med Chem, 2011)
